Assay outcomes from PubChem BioAssay.
dFosB act: activators of mouse delta FosB homodimer; P13346; AID 493131; activation, % at 25 µM; purified delta FosB, TAMRA-CDK5 oligo fluorescence polarization; percent of positive-control signal above neutral wells; 0.99% of 340,000 active;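 active = mean activation above about 17%, with every replicate also reaching it, limit read from the data, passing the limit was not always enough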
Target sequence (P13346 whole entry, looked up): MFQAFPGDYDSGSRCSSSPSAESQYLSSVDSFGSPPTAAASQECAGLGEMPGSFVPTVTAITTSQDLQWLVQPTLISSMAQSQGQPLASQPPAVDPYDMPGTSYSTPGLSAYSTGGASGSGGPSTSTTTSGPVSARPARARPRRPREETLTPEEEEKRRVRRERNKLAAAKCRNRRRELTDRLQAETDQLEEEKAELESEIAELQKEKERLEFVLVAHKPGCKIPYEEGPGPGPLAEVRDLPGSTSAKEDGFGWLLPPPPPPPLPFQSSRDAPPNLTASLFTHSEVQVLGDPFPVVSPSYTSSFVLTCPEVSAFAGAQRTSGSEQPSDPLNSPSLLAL
INS-1E GSIS act: GLuc luminescence reporter in INS-1E cells, primary screen for activators of glucose-dependent secretion of insulin; INS-1E GLuc reporter insulin secretion, 2-3 h; activation, % at 16.6 µM; 0.61% of 370,000 active;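 active = lowest replicate activation of at least 40%, so every replicate reaches that level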
HIV Env fusion: HIV envelope-mediated fusion inhibition | inhibition, % at 12.3 µM | 1.1% of 360,000 active | HeLa-JRFL Env/CEM21 cell fusion, luciferase | AID 651610;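 active = mean replicate inhibition score of at least 50 and every replicate individually at or above 50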
PAX8 reporter: PAX8 transcriptional activity inhibition; 1.2% of 360,000 active; inhibition, % at 12.6 µM; RMG-I TPO-luciferase reporter, SteadyGlo, 24 h;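 active = mean replicate inhibition at least 60% with every replicate also reaching 60%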;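 note: luciferase light reporting Pax8 driven TPO promoter activity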
CDK5 inh: blocks human CDK5/p35 kinase activity. inhibition, % at 10 µM. 0.01% of 330,000 active. Recombinant CDK5/p35, ADP-Glo luminescence, 60 min;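 active = highest replicate inhibition of at least 50% and at least 75% of replicates reaching 50%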
Cneo AK release: causes C. neoformans cell lysis; adenylate kinase release luminescence, 4 h; normalised: neutral wells 0, clomiphene wells 100; lysis activity, % at 15 µM; 0.2% of 360,000 active; AID 651654;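 active = mean lysis activity across replicates of at least 80%, whatever share of replicates individually reach that level; inactive = mean lysis activity below 80%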
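Test system: log-phase Cryptococcus neoformans yeast cells; Quantity: yeast cell density of 5 × 10^6 cells/mL; Buffer or medium: YPD; Doses: single compound concentration per well; Timing: 4 h at 37 °C static, read 1 h later; Measured by: AK luminescence; Read-out basis: lysis from increased AK signal; Control set: Clomiphene as positive control.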
Each line names hits and unclear results; the compound was inactive in the other large screens; [ ] = remark or other dose. This is a sample that favours compounds with a hit; in the whole collection about 2.9% have one here.

COc1ccc(-c2ccc3n(c2=O)C[C@@H]2[C@@H](CO)[C@H](C(=O)N(C)C)[C@H]3N2Cc2ccncc2)cc1	none (no result: dFosB act, HIV Env fusion, CDK5 inh)
O=C(NCc1ccncn1)[C@@H]1[C@@H](CO)[C@@H]2Cn3c(ccc(-c4ccncc4)c3=O)[C@@H]2N1CC1CC1	none (no result: dFosB act, HIV Env fusion, PAX8 reporter, CDK5 inh)
CNC(=O)C[C@@H]1CC[C@H]2[C@@H](COc3ccc(NC(=O)c4ccccc4F)cc3C(=O)N2C)O1	none (no result: dFosB act, CDK5 inh)
COCC(=O)N1CCCCN2[C@H](CO)[C@H](c3ccc(C#Cc4ccccc4)cc3)[C@H]2C1	none (no result: dFosB act, HIV Env fusion, CDK5 inh)
COc1ccccc1NC(=O)N1C[C@H]2[C@@H](c3ccccc31)[C@@H](CO)N2Cc1ccccc1F	none (no result: dFosB act, HIV Env fusion, CDK5 inh)
COC(=O)[C@@]1(C)[C@H]2C(=O)N(Cc3ccccc3)C(=O)[C@H]2[C@H]2CN=C(SCc3ccc(C#N)cc3)N21	HIV Env fusion 75
C=CCN1C(=O)c2n[nH]c(COC)c2C1c1ccc(F)cc1 (stereo not given)	INS-1E GSIS act 65 (no result: dFosB act, CDK5 inh, Cneo AK release)
COc1ccc2cc3c(N)nn(C(=O)Cc4c[nH]c5ccccc45)c3nc2c1	HIV Env fusion 90 (no result: Cneo AK release)
CCS(=O)(=O)N1Cc2ccccc2CC1C(=O)NC(C)C12CC3CC(CC(C3)C1)C2 (stereo not given)	HIV Env fusion 102 (no result: INS-1E GSIS act)
Cc1ccc(NC(=O)CN(C)S(=O)(=O)c2cccc3cccnc23)cc1	none
CC[C@]1(C(=O)OC)[C@H]2C(=O)N(Cc3ccccc3)C(=O)[C@H]2[C@H]2CN=C(SCC(=O)c3ccccc3)N21	HIV Env fusion 72
COCCn1nnnc1CN(Cc1cccnc1)Cc1cc2cc(OC)ccc2[nH]c1=O	none (no result: INS-1E GSIS act, HIV Env fusion, PAX8 reporter)
COc1ccc(S(=O)(=O)N(C)C[C@@H]2Oc3ccc(NS(=O)(=O)c4ccc(F)cc4)cc3C(=O)N([C@H](C)CO)C[C@H]2C)cc1	none (no result: dFosB act, CDK5 inh)
COc1cccc(NC(=O)N2CC(=O)N3[C@@H](CO)[C@H](c4ccc(C#CC5CCCC5)cc4)[C@@H]3C2)c1	none (no result: dFosB act, HIV Env fusion, CDK5 inh, Cneo AK release)
Cc1cc(C(=O)Nc2cccc3c2O[C@@H](CN(C)S(=O)(=O)c2ccccc2)[C@H](C)CN([C@@H](C)CO)C3=O)n(C)n1	none
CCc1ccc(-c2nnn(CCC#N)n2)cc1	none
CN(C)CCCN(C(=O)c1ccc(S(=O)(=O)N2CCc3ccccc3C2)cc1)c1nc2ccc(F)cc2s1	dFosB act 68.7
CCC(=O)Nc1ccc2c(c1)OC[C@H](C)N(C(=O)Cc1ccccn1)C[C@@H](C)[C@@H](OC)CN(C)C2=O	none (no result: dFosB act, HIV Env fusion, PAX8 reporter, CDK5 inh)
CO[C@H]1CN(C)C(=O)c2cc(NC(=O)NC3CCCCC3)ccc2OC[C@H](C)N(C(C)=O)C[C@H]1C	none (no result: dFosB act, HIV Env fusion, PAX8 reporter, CDK5 inh)
COC(=O)[C@]1(C)N[C@H](CN(C)C(=O)Nc2ccc(OC)cc2)[C@@H]2C(=O)N(Cc3ccccc3)C(=O)[C@@H]21	HIV Env fusion inconclusive
COc1ccc(/C=C2\CN(Cc3ccccc3)C/C(=C\c3ccc(OC)c(O)c3)C2=O)cc1O	PAX8 reporter 90
CC=Cc1ccc2n(c1=O)C[C@H]1[C@H](CO)[C@@H](C(=O)Nc3ccccc3)[C@@H]2N1C(=O)CC (mixture of isomers)	none (no result: dFosB act, HIV Env fusion, CDK5 inh)
O=C(Nc1ccc(F)cc1)c1sccc1SCc1cccc(C(F)(F)F)c1	none (no result: PAX8 reporter)
CCc1ccc(C(C(=O)NC2CCCC2)N(C(=O)/C=C/C(=O)Nc2cc(C)on2)c2ccccc2C)cc1 (stereo not given)	HIV Env fusion 77 (no result: Cneo AK release)
Cc1sc2cc3c(c(C(=O)c4ccccc4)[n+]2c1C)-c1cccc2cccc-3c12	PAX8 reporter 86 (no result: dFosB act, CDK5 inh, Cneo AK release)
C[C@@H]1CCCCO[C@@H](CN(C)Cc2ccc(Cl)c(Cl)c2)[C@H](C)CN([C@H](C)CO)C(=O)c2cc(NC(=O)NC3CCCCC3)ccc2O1	HIV Env fusion 72.4[16.7 µM], PAX8 reporter 65.2 (no result: dFosB act, CDK5 inh)
C=CCc1cc(Cl)ccc1OCCOCCNC(C)CC (stereo not given)	none
Cc1ccc(NC(=O)NC(=O)COc2ccc(Cl)cc2Cl)c(C)c1	PAX8 reporter 117 (no result: HIV Env fusion)
Cn1cnc([N+](=O)[O-])c1S(=O)(=O)Oc1ccccc1	INS-1E GSIS act 53.8, PAX8 reporter 89.8
COc1ccccc1NC(=O)N[C@H]1CC[C@H](CCNS(=O)(=O)c2ccccc2)O[C@@H]1CO	none (no result: dFosB act, CDK5 inh)
CCCNC(=O)N(C)C[C@H]1Oc2cc(-c3ccccc3)ccc2S(=O)(=O)N([C@@H](C)CO)C[C@@H]1C	none (no result: dFosB act, CDK5 inh)
Cc1ccc(N2CC(=O)N(NC(=O)Nc3ccc(Cl)c(Cl)c3)CC2=O)cc1	dFosB act inconclusive (no result: Cneo AK release)
CN1CCN(C(=O)C[C@H]2C[C@@H]3c4cc(NS(C)(=O)=O)ccc4O[C@@H]3[C@H](CO)O2)CC1	HIV Env fusion 64.2[16.7 µM] (no result: dFosB act, CDK5 inh)
Cn1cnc([N+](=O)[O-])c1S(=O)(=O)c1cccc(Cl)c1	INS-1E GSIS act 104.1, PAX8 reporter 83.1 (no result: Cneo AK release)
N#C[C@@H]1[C@@H](c2ccccc2)[C@@H](CO)N1C(=O)c1ccccc1F	none (no result: dFosB act, HIV Env fusion, CDK5 inh)
CN(C(=O)c1ccc(Oc2ccc([N+](=O)[O-])cc2)cc1)C1CCCCC1	HIV Env fusion 59
COc1ccc(S(=O)(=O)N(C)C[C@@H]2Oc3ccc(NC(=O)C4CCCCC4)cc3CC(=O)N([C@H](C)CO)C[C@@H]2C)cc1	HIV Env fusion 74[16.7 µM] (no result: dFosB act, CDK5 inh)
Cc1nc2ccc3nc(NC(=O)c4ccc5c(c4)OCCO5)sc3c2s1	dFosB act 173 (no result: HIV Env fusion, PAX8 reporter)
CN(C)c1ccc(NC(=O)CSc2nc(N)c(C(=O)Nc3ccc(N(C)C)cc3)s2)cc1	HIV Env fusion 41.0
O=C(C[C@H]1CC[C@H]2[C@@H](COC[C@H](O)CN2Cc2nccs2)O1)NCc1ccc(-c2ccccc2)cc1	none (no result: dFosB act, HIV Env fusion, CDK5 inh)
COc1ccc(NC(=O)COC(=O)CNC(=O)C2CCCCC2)cc1OC	INS-1E GSIS act 59
CN(C)CCNc1ccc(CO)c2sc3ccc(O)cc3c(=O)c12	dFosB act 38, PAX8 reporter 96 (no result: INS-1E GSIS act, Cneo AK release)
COc1ccc(S(=O)(=O)Nc2ccc3c(c2)C(=O)N([C@H](C)CO)C[C@H](C)[C@H](CN(C)C)O3)cc1	none (no result: dFosB act, CDK5 inh)
CC(C)NC(=O)N(C)C[C@@H]1Oc2cc(-c3cncnc3)ccc2S(=O)(=O)N([C@@H](C)CO)C[C@H]1C	none (no result: dFosB act, PAX8 reporter, CDK5 inh)
COCC(=O)N1[C@H](C#N)[C@H](c2ccc(C#Cc3ccccc3F)cc2)[C@H]1CO	Cneo AK release 83 (no result: dFosB act, CDK5 inh)
CC(=O)c1sc2c(c1OC(=O)c1ccccc1)c(=O)n(-c1ccccc1)c(=S)n2-c1ccccc1	HIV Env fusion 62 (no result: Cneo AK release)
CCOC(=O)c1ccc(NC(=O)CCc2nc(-c3ccc(Cl)cc3)no2)cc1	HIV Env fusion 59 (no result: INS-1E GSIS act, PAX8 reporter)
Cc1c(P(=S)(c2ccccc2)c2ccccc2)[n+]2ccccc2n1C/C=C/c1ccccc1	INS-1E GSIS act 243.1, PAX8 reporter 100.6 (no result: dFosB act, CDK5 inh)
C[C@H](CO)N1C[C@H](C)[C@@H](CN(C)Cc2ccc(-c3ccccc3)cc2)Oc2ccc(NC(=O)C3CCCCC3)cc2CC1=O	none (no result: dFosB act, CDK5 inh)
COc1ccc(C(C(=O)NC2CCCCC2)N(C(=O)CCl)c2cccc(Cl)c2)cc1 (stereo not given)	PAX8 reporter 115 (no result: INS-1E GSIS act, HIV Env fusion)
Cn1cc(S(=O)(=O)N2CCOCC2)cc1C(=O)Nc1cccc(Cl)c1	HIV Env fusion 98
